From ChEMBL document CHEMBL1135775 (J Med Chem, 2002)
Values joined by “and” are separate entries in the source; they are usually repeats but may differ in a detail not shown here. Equal values may be shown once.

Experiments:
[1] = Ratio of the IC50 value of Mazindol to that of the compound.; assay type: functional
[2] = molecular target: T1, Sodium-dependent noradrenaline transporter (Homo sapiens, UniProt P23975); assay: Displacement of [125I]RTI-55 from human Norepinephrine transporter expressed in HEK cells; assay type: cell-based, HEK293
[3] = Discrimination ratio against SERT as ratio of IC50 to that of Ki uptake to SERT.; assay type: functional
[4] = molecular target: T1, Sodium-dependent noradrenaline transporter; assay: Inhibition of NE uptake in HEK cells expressing human noradrenaline transporter (hNET); assay type: functional, cell-based, HEK293
[5] = molecular target: Monoamine transporters; Norepinephrine & dopamine (Homo sapiens) (UniProt Q01959+P23975); assay: Selectivity ratio as ratio of IC50 value against NET to that of DAT; assay type: protein assay
[6] = molecular target: T2, Sodium-dependent serotonin transporter (Homo sapiens, UniProt P31645); assay: Displacement of [125I]- RTI-55 from Serotonin transporter expressed in HEK cells; assay type: cell-based, HEK293
Summary of the method: (§1)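 Membranes from HEK293 cells expressing hDAT, hSERT or hNET (10–15 μg protein) preincubated 10 min with test compound in Krebs-HEPES pH 7.4. Two or three experiments in duplicate; IC50 converted to Ki by Cheng-Prusoff.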

[7] = molecular target: T3, Sodium-dependent dopamine transporter (Homo sapiens, UniProt Q01959); assay: Inhibition of dopamine uptake in HEK cells expressing human dopamine transporter (hDAT); assay type: functional, cell-based, HEK293
Summary of the method: (§2)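 Scraped HEK293 cells expressing hSERT or hDAT in Krebs-HEPES, preincubated 10 min at 25 °C with test compound. Uptake started with [3H]serotonin or [3H]dopamine (20 nM final), stopped after 10 min by filtration on PEI-soaked GF/C filters.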

[8] = molecular target: T3, Sodium-dependent dopamine transporter; assay: Displacement of [125I]- RTI-55 from Dopamine transporter expressed in HEK cells; assay type: cell-based, HEK293; summary of the method: as §1
[9] = molecular target: T2, Sodium-dependent serotonin transporter; assay: Inhibition of 5-HT uptake in HEK cells expressing human serotonin transporter (hSERT); assay type: functional, cell-based, HEK293; summary of the method: as §2
[10] = Discrimination ratio against NET as ratio of IC50 to that of Ki uptake to NET.; assay type: functional
[11] = molecular target: Monoamine transporters; serotonin & dopamine (Homo sapiens) (UniProt P31645+Q01959); assay: Selectivity ratio as ratio of IC50 value against SERT to that of DAT; assay type: protein assay
[12] = Discrimination ratio against DAT as ratio of IC50 to that of Ki uptake to DAT.; assay type: functional
[13] = molecular target: Sodium-dependent dopamine transporter (Rattus norvegicus, UniProt P23977); assay: Ability to displace [3H]WIN-35428 from Dopamine Transporter of rat striatal membrane
Summary of the method: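 Rat striatum (male Sprague-Dawley, 200-225 g) homogenised in ice-cold sucrose phosphate buffer pH 7.4, washed, resuspended at 10 mg/mL. Filtration on PEI-soaked GF/B filters, scintillation counting. Four experiments in triplicate.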

[14] = molecular target: Sodium-dependent dopamine transporter (Rattus norvegicus) (UniProt P23977); assay: Ability to displace [3H]WIN-35428 from Dopamine Transporter of rat striatal membrane at a concentration of 10 E-6 M
[15] = molecular target: T3, Sodium-dependent dopamine transporter; assay: Ability to block the uptake of […] at the Dopamine transporter of HEK cells expressing cDNA for the human transporter (hDAT); assay type: functional, cell-based, HEK293
[16] = molecular target: T1, Sodium-dependent noradrenaline transporter; assay: Ability to displace [125I]- RTI-55 binding at the Norepinephrine transporter site on HEK cells expressing cDNA for the human transporter (hNET); assay type: cell-based, HEK293
Summary of the method: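 Membranes from HEK293 cells expressing hDAT, hSERT or hNET (10–15 μg protein) preincubated 10 min with test compound in Krebs-HEPES pH 7.4. Then 40–80 pM [125I]RTI-55 added, 90 min at 25 °C, GF/C filtration. […] Two or three experiments in duplicate; IC50 converted to Ki by Cheng-Prusoff.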

T3 sequence (Q01959 whole entry): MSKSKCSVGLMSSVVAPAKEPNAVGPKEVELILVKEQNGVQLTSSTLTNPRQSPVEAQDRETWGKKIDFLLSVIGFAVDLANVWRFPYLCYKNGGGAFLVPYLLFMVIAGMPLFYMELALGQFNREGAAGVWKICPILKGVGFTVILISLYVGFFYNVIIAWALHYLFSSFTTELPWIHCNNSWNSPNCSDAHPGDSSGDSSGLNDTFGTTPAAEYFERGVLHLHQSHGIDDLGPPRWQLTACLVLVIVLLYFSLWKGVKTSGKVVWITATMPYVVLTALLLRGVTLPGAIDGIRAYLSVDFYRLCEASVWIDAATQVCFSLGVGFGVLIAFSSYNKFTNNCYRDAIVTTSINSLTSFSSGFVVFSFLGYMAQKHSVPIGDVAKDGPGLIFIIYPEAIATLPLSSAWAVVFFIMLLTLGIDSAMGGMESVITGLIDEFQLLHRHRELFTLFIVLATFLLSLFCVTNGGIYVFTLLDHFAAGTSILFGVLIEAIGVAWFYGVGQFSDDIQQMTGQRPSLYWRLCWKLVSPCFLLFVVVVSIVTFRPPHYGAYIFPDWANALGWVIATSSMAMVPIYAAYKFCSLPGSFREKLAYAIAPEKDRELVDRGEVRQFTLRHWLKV
Chain of Monoamine transporters; serotonin & dopamine (Homo sapiens) (P31645 whole entry, looked up): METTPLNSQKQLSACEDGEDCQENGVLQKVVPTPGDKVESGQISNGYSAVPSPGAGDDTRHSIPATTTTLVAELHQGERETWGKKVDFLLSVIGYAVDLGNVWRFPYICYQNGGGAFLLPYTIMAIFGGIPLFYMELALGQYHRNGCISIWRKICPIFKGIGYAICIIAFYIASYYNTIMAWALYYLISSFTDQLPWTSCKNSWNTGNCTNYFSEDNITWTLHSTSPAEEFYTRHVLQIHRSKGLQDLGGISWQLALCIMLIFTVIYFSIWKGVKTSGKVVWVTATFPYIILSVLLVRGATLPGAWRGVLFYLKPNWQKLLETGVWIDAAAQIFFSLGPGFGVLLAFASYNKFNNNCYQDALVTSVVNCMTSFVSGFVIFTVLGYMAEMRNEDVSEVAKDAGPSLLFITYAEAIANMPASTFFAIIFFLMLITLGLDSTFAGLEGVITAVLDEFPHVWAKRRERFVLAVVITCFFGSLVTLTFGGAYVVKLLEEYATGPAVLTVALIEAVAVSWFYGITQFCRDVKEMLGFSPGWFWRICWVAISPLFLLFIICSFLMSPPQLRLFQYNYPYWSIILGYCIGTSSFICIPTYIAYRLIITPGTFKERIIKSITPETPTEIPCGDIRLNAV
Chain of Monoamine transporters; serotonin & dopamine (Homo sapiens) (Q01959 whole entry, looked up): as the sequence (Q01959 whole entry) above
T2 sequence (P31645 whole entry): as the sequence (P31645 whole entry, looked up) above
Chain of Sodium-dependent dopamine transporter (Rattus norvegicus, UniProt P23977) (P23977 whole entry): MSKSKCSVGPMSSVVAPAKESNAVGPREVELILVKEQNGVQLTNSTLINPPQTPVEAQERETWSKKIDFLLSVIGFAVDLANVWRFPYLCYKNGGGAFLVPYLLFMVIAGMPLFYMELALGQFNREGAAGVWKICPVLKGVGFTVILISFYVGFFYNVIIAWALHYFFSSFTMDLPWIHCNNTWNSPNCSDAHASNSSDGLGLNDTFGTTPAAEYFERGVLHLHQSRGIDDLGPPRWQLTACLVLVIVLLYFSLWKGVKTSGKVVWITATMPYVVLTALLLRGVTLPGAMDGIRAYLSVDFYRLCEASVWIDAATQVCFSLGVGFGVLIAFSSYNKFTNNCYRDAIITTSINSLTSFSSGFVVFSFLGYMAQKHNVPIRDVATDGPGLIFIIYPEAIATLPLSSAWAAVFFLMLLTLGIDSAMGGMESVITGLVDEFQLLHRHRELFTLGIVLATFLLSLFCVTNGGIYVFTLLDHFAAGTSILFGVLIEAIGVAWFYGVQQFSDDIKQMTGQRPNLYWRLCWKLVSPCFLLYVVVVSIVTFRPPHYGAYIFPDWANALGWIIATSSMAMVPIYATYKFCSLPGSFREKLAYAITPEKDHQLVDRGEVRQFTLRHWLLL
Chain of Monoamine transporters; Norepinephrine & dopamine (Homo sapiens) (P23975 whole entry, looked up): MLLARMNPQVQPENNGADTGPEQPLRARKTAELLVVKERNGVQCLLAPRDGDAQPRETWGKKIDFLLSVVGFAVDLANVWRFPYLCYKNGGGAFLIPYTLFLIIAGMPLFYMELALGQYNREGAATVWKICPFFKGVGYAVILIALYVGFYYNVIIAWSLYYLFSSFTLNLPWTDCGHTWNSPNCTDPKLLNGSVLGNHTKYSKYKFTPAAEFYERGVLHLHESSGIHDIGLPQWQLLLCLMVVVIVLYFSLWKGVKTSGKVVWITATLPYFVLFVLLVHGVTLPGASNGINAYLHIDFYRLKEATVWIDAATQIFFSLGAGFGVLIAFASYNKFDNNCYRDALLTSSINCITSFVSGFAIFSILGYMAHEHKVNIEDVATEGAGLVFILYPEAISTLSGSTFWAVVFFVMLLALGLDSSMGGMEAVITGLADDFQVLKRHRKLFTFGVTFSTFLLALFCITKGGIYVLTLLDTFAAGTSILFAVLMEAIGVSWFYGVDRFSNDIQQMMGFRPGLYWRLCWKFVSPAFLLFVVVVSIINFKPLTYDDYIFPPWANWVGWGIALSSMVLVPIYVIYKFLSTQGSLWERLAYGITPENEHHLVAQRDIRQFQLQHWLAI
Chain of Monoamine transporters; Norepinephrine & dopamine (Homo sapiens) (Q01959 whole entry, looked up): as the sequence (Q01959 whole entry) above
T1 sequence (P23975 whole entry): as the sequence (P23975 whole entry, looked up) above
Chain of Sodium-dependent dopamine transporter (Rattus norvegicus) (P23977 whole entry): as the sequence (P23977 whole entry) above

Compound `OC1(c2cccc(C(F)(F)F)c2)c2ccccc2C2=NCCN21` (stereo not given) has a Ratio [1] of 0.04.

In the case of `COCC1(c2ccc(Cl)cc2)c2ccccc2C2=NCCCN21` (stereo not given), the Ratio [1] is reported as less than 0.002.

`OC1(c2ccccc2)c2ccccc2C2=NCCN21` (stereo not given) showed a Ki [2] of 0.1 µM, a Ratio [3] of 1.2 and an IC50 [4] of 0.0028 µM. For the same compound, the Ratio [5] was 0.1, the Ki [6] was 1.76 µM and the Ratio [1] was 0.1. For the same compound, the IC50 [7] was 0.73 µM, the Ki [8] was 1.07 µM and the IC50 [9] was 2.14 µM. The Ratio [10] was 0.03, the Ratio [11] was 1.6 and the Ratio [12] was 0.7.

`OC1(c2ccc(C(F)(F)F)cc2)c2ccccc2C2=NCCN21` (stereo not given) gave a Ratio [1] of 0.03.

Work on `OC1(c2ccccc2)c2cc(Cl)ccc2C2=NCCN21` (stereo not given) yielded a Ratio [1] of 0.1.

In the case of `Cc1cc(C)c2c(c1)C1=NCCN1C2(O)c1ccc(Cl)cc1` (stereo not given), the Ratio [1] is reported as 0.6.

Compound `OC1(c2ccc(OCc3ccccc3)cc2)c2ccccc2C2=NCCCN21` (stereo not given) has a Ratio [1] of 0.1.

`OC1(c2ccncc2)c2ccccc2C2=NCCN21` (stereo not given) gave a Ratio [1] of 0.1.

`OC1(c2ccccc2)c2c(Cl)cccc2C2=NCCN21` (stereo not given) gave a Ratio [1] of 0.1.

`OC1(c2ccc(Cl)cc2)c2cccc(F)c2C2=NCCN21` (stereo not given) showed a Ki [2] of 0.0009 µM, a Ratio [3] of 3.4 and an IC50 [4] of 0.005 µM. It also gave a Ratio [5] of 0.04, a Ki [6] of 0.0381 µM and a Ratio [1] of 3.5. For the same compound, the IC50 [7] was 0.091 µM, the Ki [8] was 0.0231 µM and the IC50 [9] was 0.129 µM. The Ratio [10] was 5.6, the Ratio [11] was 1.65 and the Ratio [12] was 4.

In the case of `C=CCOc1cccc(C2(O)c3ccccc3C3=NCCCN32)c1` (stereo not given), the Ratio [1] is reported as 0.2 and the IC50 [13] is reported as 0.219 µM.

`OC1(c2ccc(Cl)cc2)c2ccccc2C2=NCCN21` (stereo not given) [MAZINDOL] gave an IC50 [4] of 0.0049 µM and an IC50 [9] of 0.094 µM.

In the case of `Oc1ccc(C2(O)c3ccccc3C3=NCCCN32)cc1` (stereo not given), the Ki [2] is reported as 0.38 µM, the Ratio [3] is reported as 0.8 and the IC50 [4] is reported as 0.0019 µM. It also gave a Ratio [5] of 4.4, a Ki [6] of 0.077 µM and a Ratio [1] of 2.4. For the same compound, the IC50 [7] was 0.059 µM, the Ki [8] was 0.0871 µM and the IC50 [9] was 0.06 µM. The Ratio [10] was 0.005, the Ratio [11] was 0.9 and the Ratio [12] was 0.7.

`Clc1ccc(C2c3ccccc3C3=NCCN32)cc1` (stereo not given) gave a Ki [2] of 0.17 µM, an IC50 [4] of 0.0069 µM and a Ki [6] of 0.026 µM. It also gave a Ratio [1] of 1.4, an IC50 [7] of 0.006 µM and a Ki [8] of 0.023 µM. It also gave an IC50 [9] of 0.015 µM.

With `COc1cccc2c1C(O)(c1ccc(Cl)cc1)N1CCN=C21` (stereo not given) the Ki [2] was 0.0231 µM, the Ratio [3] was 1.8 and the IC50 [4] was 0.00173 µM. It also gave a Ratio [5] of 2.2, a Ki [6] of 1.99 µM and a Ratio [1] of 0.6. The IC50 [7] was 0.06 µM, the Ki [8] was 0.0103 µM and the IC50 [9] was 3.6 µM. It also gave a Ratio [10] of 0.07, a Ratio [11] of 193 and a Ratio [12] of 5.8.

Work on `OC1(c2ccc(Cl)cc2)c2cccc(-c3ccccc3)c2C2=NCCN21` (stereo not given) yielded a Ratio [1] of 0.1.

Work on `COc1cc(C2(O)c3ccccc3C3=NCCN32)cc(OC)c1OC` (stereo not given) yielded a Ratio [1] of less than 0.002.

`OC1(c2ccc(Cl)cc2)c2ccccc2C2=NCCCN21` (stereo not given) showed a Ratio [3] of 1.4, an IC50 [4] of 0.0049 µM and a Ratio [5] of 10.6. The Ratio [1] was 8.1 and 10.1, the IC50 [7] was 0.0037 µM and the IC50 [9] was 0.053 µM. The Ratio [10] was 2.2, the Ratio [11] was 23 and the Ratio [12] was 2.2.

Compound `CC1(c2ccc(Cl)cc2)c2ccccc2C2=NCCCN21` (stereo not given) has a Ratio [1] of 0.3.

`OC1(c2ccc3c(c2)OCO3)c2ccccc2C2=NCCN21` (stereo not given) showed a Ratio [1] of 0.4.

For `CN(C)Cc1ccc(C2(O)c3ccccc3C3=NCCN32)cc1` (stereo not given), the Ratio [1] was 0.003.

In the case of `COc1cccc2c1C1=NCCN1C2(O)c1ccc(Cl)cc1` (stereo not given), the Ki [2] is reported as 0.0068 µM, the Ratio [3] is reported as 0.3 and the IC50 [4] is reported as 0.0047 µM. The Ratio [5] was 2.3, the Ki [6] was 0.87 µM and the Ratio [1] was 9. The IC50 [7] was 0.042 µM, the Ki [8] was 0.0029 µM and the IC50 [9] was 0.28 µM. For the same compound, the Ratio [10] was 0.7, the Ratio [11] was 300 and the Ratio [12] was 14.5.

In the case of `OC1(c2ccc(Cl)cc2)c2c(ccc3c2OCO3)C2=NCCN21` (stereo not given), the Ratio [1] is reported as 0.1.

Work on `OC1(c2ccc(-c3ccccc3)cc2)c2ccccc2C2=NCCN21` (stereo not given) yielded an inhibition [14] of 14.1% and a Ratio [1] of less than 0.002.

Work on `COc1ccc2c(c1)C(O)(c1ccc(Cl)cc1)N1CCN=C21` (stereo not given) yielded a Ki [2] of 0.023 µM, a Ratio [3] of 1.9 and an IC50 [4] of 0.00146 µM. The Ratio [5] was 3.9, the Ki [6] was 1.03 µM and the Ratio [1] was 3.2. It also gave an IC50 [7] of 0.0167 µM, a Ki [8] of 0.006 µM and an IC50 [9] of 1.96 µM. The Ratio [10] was 0.06, the Ratio [11] was 172 and the Ratio [12] was 2.8.

With `COC(=O)c1ccc(C2(O)c3ccccc3C3=NCCN32)cc1` (stereo not given) the Ratio [1] was 0.002.

Work on `OC1(c2cccnc2)c2ccccc2C2=NCCN21` (stereo not given) yielded a Ratio [1] of 0.013.

`Cc1ccc(C2(O)c3ccccc3C3=NCCN32)cc1` (stereo not given) showed a Ratio [1] of 0.1.

Work on `OC1(c2ccccn2)c2ccccc2C2=NCCN21` (stereo not given) yielded a Ratio [1] of less than 0.002.

`OC1(c2ccc3c(c2)OCO3)c2ccccc2C2=NCCCN21` (stereo not given) showed a Ratio [3] of 3.2, an IC50 [4] of 0.00062 µM and a Ratio [5] of 3.5. It also gave a Ki [6] of 0.0256 µM, an IC50 [15] of 0.00221 µM and a Ki [8] of 0.00255 µM. The Ki [16] was 0.0088 µM, the IC50 [13] was 0.00194 µM and the IC50 [9] was 0.083 µM. It also gave a Ratio [10] of 0.07, a Ratio [11] of 10 and a Ratio [12] of 0.8.

With `OC1(c2ccc3c(c2)OCCO3)c2ccccc2C2=NCCN21` (stereo not given) the Ratio [1] was 0.03.

Compound `OC1(c2ccc(Cl)cc2)c2cc(Cl)c(Cl)cc2C2=NCCN21` (stereo not given) has a Ki [2] of 0.04 µM, a Ratio [3] of 0.3 and an IC50 [4] of 0.01 µM. The Ratio [5] was 38, the Ki [6] was 1.35 µM and the Ratio [1] was 0.6. The IC50 [7] was 0.006 µM, the Ki [8] was 0.00105 µM and the IC50 [9] was 0.444 µM. It also gave a Ratio [10] of 0.3, a Ratio [11] of 1280 and a Ratio [12] of 5.7.

Work on `COc1ccc(C2(O)c3ccccc3C3=NCCN32)cc1OC` (stereo not given) yielded a Ratio [1] of 0.001.

`C=CCOc1ccc(C2(O)c3ccccc3C3=NCCCN32)cc1` (stereo not given) gave a Ratio [1] of 0.1.

In the case of `COc1ccc(C2(O)c3ccccc3C3=NCCN32)cc1` (stereo not given), the Ratio [1] is reported as 0.4.

`COC1(c2ccc(Cl)cc2)c2ccccc2C2=NCCN21` (stereo not given) gave a Ratio [1] of 0.008 and an IC50 [13] of 1.01 µM.

Work on `COc1ccc(C2(O)c3ccccc3C3=NCCCN32)cc1` (stereo not given) yielded a Ki [2] of 0.084 µM, a Ratio [3] of 1.7 and an IC50 [4] of 0.0041 µM. The Ratio [5] was 2.3, the Ki [6] was 0.0559 µM and the Ratio [1] was 3.2. For the same compound, the IC50 [7] was 0.0304 µM, the Ki [8] was 0.0362 µM and the IC50 [9] was 0.094 µM. For the same compound, the Ratio [10] was 0.05, the Ratio [11] was 1.5 and the Ratio [12] was 0.8.

With `COc1ccc(C2(O)c3ccccc3C3=NCCCN32)cc1OC` (stereo not given) the Ratio [1] was 0.1.
